From PubChem BioAssay
M1 agonist – agonists of M1 muscarinic receptor | CHO-M1 cells, Fluo-4 calcium fluorescence, agonist mode; stronger effect = higher value | B-score at 10 µM | actives 3% (n = 64,000) | AID 626;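 active = fluorescence rise, raw or as B-score row- and column-corrected plate score, outside the 99.7% band of its plate's samples, either direction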
HEK293 NFkB inh – lowers PMA/ionomycin-induced NF-kB signal in HEK293 cells | HEK-293 NF-kB luciferase reporter, luminescence | inhibition, % at 3 µM | actives 0.21% (n = 62,000) | AID 465;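 active = inhibition above the mean of all tested compounds plus 3 SD, cut at about 40% in these data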
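Timing: 1 h pretreatment, 16 h stimulation, 37 °C; system: HEK-293 cells with stable firefly luciferase reporter driven by four HIV NF-kB elements; doses: 3 µM once, 0.30% DMSO; measured by: luciferase luminescence; control set: DMSO and 10 µM reference inhibitor; repeats: single test; reagent: PMA plus ionomycin mix as NF-kB-activating stimulus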
D1 allo mod – allosterically modulates the human D1 dopamine receptor | HEK293 D1, CRE-luciferase, dopamine EC30 potentiation; actives deviate in either direction | P21728 | actives 5.9% (n = 58,000) | B-score at 10 µM;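 active = luminescence count or its row- and column-corrected plate score outside the 99.7% band of the plate's sample wells, on either side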
Target sequence (P21728 whole entry, looked up): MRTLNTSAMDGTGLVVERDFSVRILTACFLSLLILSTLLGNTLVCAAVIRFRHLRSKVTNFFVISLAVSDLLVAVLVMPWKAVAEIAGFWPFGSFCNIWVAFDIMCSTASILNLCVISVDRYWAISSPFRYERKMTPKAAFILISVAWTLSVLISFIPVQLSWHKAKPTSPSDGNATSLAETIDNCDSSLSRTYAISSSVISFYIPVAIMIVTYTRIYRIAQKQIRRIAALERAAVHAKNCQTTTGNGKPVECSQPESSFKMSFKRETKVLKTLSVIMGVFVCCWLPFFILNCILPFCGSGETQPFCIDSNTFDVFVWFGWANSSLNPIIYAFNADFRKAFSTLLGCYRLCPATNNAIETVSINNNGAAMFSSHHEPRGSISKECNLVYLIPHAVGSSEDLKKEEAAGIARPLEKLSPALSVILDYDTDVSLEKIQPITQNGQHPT
Jurkat tox 60K – reduces viability or proliferation of Jurkat cells; inhibition, % at 4 µM; actives 1.2% (n = 56,000); Jurkat E6.1 viability, ATP luminescence, 48 h;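 active = inhibition above the mean inhibition of all tested compounds plus 3 SD, cut at about 28% in these data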
M1 antagonist – M1 muscarinic receptor (rat) antagonism; P08482; CHO-M1 cells, Fluo-4 calcium, ACh EC80 antagonist mode; stronger effect = lower value; B-score at 10 µM; actives 3.4% (n = 64,000); AID 628;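 active = calcium fluorescence response, raw or row-and-column corrected B-score, differing from the plate sample mean either way at a set confidence level, mostly lower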
Htt clearance – mutant huntingtin protein clearance | HeLa Exon1htt(103Q)mCFP, aggregate imaging; zero = plate's median compound well | inhibition, % at 1.5 µM | actives 0.42% (n = 47,000) | AID 853;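 active = inhibition of aggregate fluorescence above about 70%, also judged a hit by eye on the cell image, limit read from the data, passing the limit was not always enough; inconclusive = no rule stated for this call; inactive = not judged a hit on image review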;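 also: cells exposed to compound for three days before fixation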
M1 agonist conf – confirmation of rat M1 muscarinic receptor agonists. fluorescence change (max-min) at 10 µM. CHO-M1 cells, Fluo-4 calcium fluorescence, agonist mode; actives lie on both sides. actives 19% (n = 1,700). shares compounds with M1 agonist. AID 1488;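 active = fluorescence change differs from the solvent-only DMSO control mean at a set confidence level in both duplicate runs; inconclusive = differs from solvent-only control mean in just one of two runs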;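 also: an EC20 dose of acetylcholine follows compound addition during the same imaging run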
M4 ag counter – rat M4 muscarinic agonism, M1 counter-screen; shares compounds with M1 agonist; CHO M4/Gqi5 cells, Fluo-4 calcium fluorescence, agonist mode; actives lie on both sides; fluorescence change (max-min) at 10 µM; actives 9% (n = 1,700); AID 1741;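 active = fluorescence change differing from the plate's solvent-only control wells at 99.7% confidence in both duplicates, whether higher or lower; inconclusive = differs from solvent controls in only one of two duplicates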
M1 antag conf – M1 muscarinic receptor (rat) antagonism, confirmed. shares compounds with M1 antagonist. CHO-M1 cells, Fluo-4 calcium, ACh EC80 antagonism; stronger effect = lower value. calcium response (max-min fluorescence) at 10 µM. actives 43% (n = 1,700);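 active = calcium response below the same-plate mean of wells given acetylcholine alone at its 80%-effect dose, minus 3 SD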
mGluR4 antag – selectivity test for M1 antagonists: human mGluR4 receptor; shares compounds with M1 antagonist; CHO-mGluR4 calcium flux, Fluo-4 fluorescence, glutamate EC80; stronger effect = lower value; fluorescence response (max-min) at 10 µM; actives 0.9% (n = 1,700); AID 678;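 active = fluorescence response below the plate's average for near-maximal glutamate wells, less 3 SD of those wells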;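 also: raw unnormalized fluorescence span taken in the window right after glutamate addition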
D1 PAM confirm – confirmation of human D1 dopamine receptor allosteric modulators; shares compounds with D1 allo mod; HEK293 D1 CRE-luciferase, dopamine EC30 potentiation; stronger effect = higher value; luminescence at 10 µM; actives 88% (n = 2,200); AID 642;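 active = luminescence in either of two replicates above the same-plate mean plus 3 SD of the low-dose dopamine control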
D1 no dopamine – activates D1 CRE-luciferase signal without dopamine present | actives 0.8% (n = 1,900) | AID 646 | shares compounds with D1 allo mod | luminescence at 10 µM | HEK293 D1 CRE-luciferase, luminescence, no dopamine; stronger effect = higher value; in the data active = luminescence above about 3900
Isoprot counter – isoproterenol response counter-screen activity for D1 modulators; actives 63% (n = 2,200); AID 647; luminescence at 10 µM; HEK293 D1 CRE-luciferase, isoproterenol EC30 counter-screen; stronger effect = higher value; shares compounds with D1 allo mod;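 active = luminescence in either replicate above plate mean of wells with a partly effective reference agonist dose plus 3 SD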;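 also: isoproterenol raises cAMP through native beta-adrenoceptor Gs so signal bypasses D1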
Of the large screens only hits and unclear results are named; the others gave an inactive call (follow-up assays come after a bar, where shown). Only some compounds are listed: those with a hit (about 9.5% of all), similar ones and a draw of the others.

CCOC(=O)CCNC(=O)CNC(=O)OCc1ccccc1	none
CN(C)c1ccc2c(c1)OC(N)=C(C#N)C2c1cccc(F)c1 (centres undefined)	M1 agonist 20, HEK293 NFkB inh 44, D1 allo mod 8.8, Jurkat tox 60K 86, M1 antagonist -3.4 (no result: Htt clearance) | M1 agonist conf 163 | M4 ag counter 120 | D1 PAM confirm 14124 | Isoprot counter 4592
CCCCn1c(NC(C)=O)c(C#N)c2nc3ccccc3nc21	M1 agonist 5.5, D1 allo mod 3.8 (no result: Htt clearance) | M1 agonist conf inactive | M4 ag counter inactive | D1 PAM confirm 11192 | D1 no dopamine inactive | Isoprot counter inactive
Cc1cccc(S(=O)(=O)C(C#N)c2nc3ccccc3nc2N2CCCC2)c1 (centres undefined)	M1 agonist 6 (no result: Htt clearance) | M1 agonist conf inactive | M4 ag counter inactive
CCCCCCn1c(C(C)NC(=O)c2ccco2)nc2ccccc21 (centres undefined)	none
O=C(O)c1cc(-c2ccco2)nc2ccc(Br)cc12	M1 agonist -2.5, M1 antagonist -17 (no result: Htt clearance) | M1 agonist conf inactive | M4 ag counter inactive | M1 antag conf inactive | mGluR4 antag inactive
CCCCn1c(=NC(=O)c2cccnc2)c(C(=O)OCC)cc2c(=O)n3ccccc3nc21	M1 agonist 8.8, D1 allo mod 7 (no result: Jurkat tox 60K, Htt clearance) | M1 agonist conf -33 | M4 ag counter inconclusive | D1 PAM confirm 11452 | D1 no dopamine inactive | Isoprot counter inactive
CCCCN(Cc1ccccc1)C(=O)c1cnc2n(c1=O)CCS2	none
CCCN1CCN(CCCNC(=O)c2cc3c(=O)n(C)c4ccccc4c3n2C)CC1	M1 agonist -3.1, M1 antagonist -4.3 | M1 agonist conf inconclusive | M4 ag counter inactive | M1 antag conf inactive | mGluR4 antag inactive
O=S(=O)(c1ccc(OCC(O)CN2CCN(c3ccccc3)CC2)cc1)N1CCOCC1 (centres undefined)	none (no result: Htt clearance)
Cc1c(C(=O)Nc2ccc(F)cc2)oc2ccc(S(=O)(=O)N3CCC4(CC3)OCCO4)cc12	M1 agonist 4.7 | M1 agonist conf inactive | M4 ag counter inactive
COc1ccc(-c2c3c(=O)n(C)c(=O)n(C)c3cn2-c2ccccc2)cc1	M1 agonist 2.2, D1 allo mod 6.5 (no result: Htt clearance) | M1 agonist conf inconclusive | M4 ag counter inactive | D1 PAM confirm 12728 | D1 no dopamine inactive | Isoprot counter inactive
C=C(C)CN1CCN(c2c(CCC#N)c(C)c(C#N)c3nc4ccccc4n23)CC1	M1 agonist 5.7, D1 allo mod 5.4 (no result: HEK293 NFkB inh, Jurkat tox 60K, Htt clearance) | M1 agonist conf inactive | M4 ag counter inactive | D1 PAM confirm 11364 | D1 no dopamine inactive | Isoprot counter 3016
CCOC(=O)c1ccccc1NC(=O)c1ccc(Cl)c(S(=O)(=O)N2CCOCC2)c1	none
COc1ccc(S(=O)(=O)Nc2cccc(SC)c2)cc1OC	none (no result: Htt clearance)
Cc1ccc(OCC(O)CNS(=O)(=O)c2ccccc2C(=O)N2CCCCC2)cc1 (centres undefined)	none
CCOC(=O)c1cn(-c2ccccc2)nc1-c1ccncc1	M1 agonist 2.2, D1 allo mod 13 | M1 agonist conf inconclusive | M4 ag counter inconclusive | D1 PAM confirm 20136 | D1 no dopamine inactive | Isoprot counter 5740
Cc1ccc(CC2C(=O)N(c3ncccn3)C(=O)C2C)cc1 (centres undefined)	M1 agonist -3.7, M1 antagonist -7 | M1 agonist conf inactive | M4 ag counter inactive | M1 antag conf inactive | mGluR4 antag inactive
Cn1c(O)c(C=NCC2CCNCC2)c(=O)n(C)c1=O	none (no result: M1 agonist, HEK293 NFkB inh, D1 allo mod, Jurkat tox 60K, M1 antagonist)
N=c1c2c3c(sc2nc2n1CCCCC2)CCCCC3	M1 agonist -3.3, M1 antagonist -19 (no result: Jurkat tox 60K, Htt clearance) | M1 agonist conf -24 | M4 ag counter inactive | M1 antag conf 15 | mGluR4 antag inactive
CCOC(=O)c1c(NC(=O)c2nn(CC)cc2Br)c(C#N)cn1-c1ccccc1	M1 agonist 3.1, D1 allo mod 6.7 | M1 agonist conf inactive | M4 ag counter inactive | D1 PAM confirm 8888 | D1 no dopamine inactive | Isoprot counter 3340
c1ccc2c(Cn3ccnc3)c[nH]c2c1	none
O=C(NCCCN1CCOCC1)c1cc(-c2ccc(Br)cc2)on1	M1 agonist 2.2 | M1 agonist conf inconclusive | M4 ag counter inactive
CCn1c(SCC(=O)Nc2ccccc2N2CCCCC2)nc2c1c(=O)n(C)c(=O)n2C	M1 agonist 2, D1 allo mod 3.9 | M1 agonist conf inactive | M4 ag counter inactive | D1 PAM confirm 6828 | D1 no dopamine inactive | Isoprot counter inactive
O=C(c1cn(CC(=O)N2CCCC2)c2ccccc12)C1CCCCC1	none
CCn1c(=Nc2ccc(N3CCOCC3)cc2)ccc2ccccc21	none (no result: M1 agonist, D1 allo mod, M1 antagonist, Htt clearance)
Cc1ccc2c(c1)c1nc3ccccc3nc1n2CCN1CCOCC1	M1 agonist 7.2, D1 allo mod 7.7 (no result: Htt clearance) | M1 agonist conf inactive | M4 ag counter inactive | D1 PAM confirm 21896 | D1 no dopamine inactive | Isoprot counter 5476
